HTRA1 inhibitor: inhibitors of human serine peptidase HTRA1; recombinant HTRA1, FP-rhodamine activity-based probe, fluorescence polarization; inhibition, % at 5.96 µM; Q92743; AID 504803; actives 0.5% (n = 340,000); in the data active means inhibition above about 36%;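 further: 0% = enzyme with DMSO and 100% = wells lacking enzyme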
ABHD4 inh: inhibitors of mouse ABHD4. actives 0.54% (n = 370,000). inhibition, % at 8.92 µM. Q8VD66. purified mABHD4, FP-Rh probe fluorescence polarization;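 active means inhibition exceeding the mean over every tested compound plus 3 SD, cut at about 30% in these data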;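 further: 0% = plate median of compound wells and 100% = S159A mutant with DMSO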
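Material: mouse ABHD4 enzyme, wild type; Benchmarks: S159A mutant high control, sample median low control; Buffer or medium: HEPES pH 7.0, NaCl, Pluronic buffer; Signal: fluorescence polarization; Read-out: percent inhibition of probe binding, normalized to plate controls; Timing: pre-incubation 45 min, probe exposure 60 min, at 25 °C; Dosing: 8.92 µM, single dose.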
PRMT1 inh: PRMT1 (human) inhibition, primary screen. Q99873. recombinant PRMT1, activity-based probe fluorescence polarization. inhibition, % at 2.79 µM. actives 1.3% (n = 370,000);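 active means inhibition above about 21% made by adding two undisclosed values, limit read from the data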
LEDGF integ inh: blocks HIV-1 LEDGF/p75-dependent DNA integration. inhibition, % at 3.7 µM. actives 0.64% (n = 370,000). TR-FRET IN-LEDGF/p75 DNA integration, Eu/Cy5. AID 743269;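 active means inhibition above the screen-wide mean plus 3 SD, cut at about 13% in these data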;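 further: signal is the Cy5 over europium emission ratio at 671 and 618 nm; 0% = plate median of compound wells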
DAGLB inh: blocks human DAGLB lipase activity; HEK293T DAGLB membrane lysate, EnzChek fluorogenic substrate; inhibition, % at 5.17 µM; actives 0.059% (n = 340,000); AID 504411; in the data active means inhibition above about 34%;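 further: 0% = enzyme with vehicle and 100% = wells lacking enzyme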
Target sequence (Q8NCG7 whole entry, looked up): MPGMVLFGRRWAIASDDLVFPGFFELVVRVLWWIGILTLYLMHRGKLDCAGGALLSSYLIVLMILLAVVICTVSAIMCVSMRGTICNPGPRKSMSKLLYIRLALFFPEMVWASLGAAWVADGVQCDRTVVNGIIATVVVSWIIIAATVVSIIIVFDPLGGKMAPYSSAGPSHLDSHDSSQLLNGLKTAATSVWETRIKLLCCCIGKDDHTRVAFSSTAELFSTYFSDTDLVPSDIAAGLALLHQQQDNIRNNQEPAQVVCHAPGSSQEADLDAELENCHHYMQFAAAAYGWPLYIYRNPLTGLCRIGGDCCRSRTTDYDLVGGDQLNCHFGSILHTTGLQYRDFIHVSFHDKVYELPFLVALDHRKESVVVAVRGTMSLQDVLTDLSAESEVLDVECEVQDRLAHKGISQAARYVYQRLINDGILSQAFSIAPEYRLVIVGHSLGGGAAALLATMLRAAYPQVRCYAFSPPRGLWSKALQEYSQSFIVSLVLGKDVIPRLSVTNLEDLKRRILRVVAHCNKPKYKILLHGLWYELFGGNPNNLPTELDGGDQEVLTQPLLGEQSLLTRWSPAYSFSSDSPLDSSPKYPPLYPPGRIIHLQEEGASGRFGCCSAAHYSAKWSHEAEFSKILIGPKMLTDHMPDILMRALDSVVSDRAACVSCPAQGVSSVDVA
rCAG RNA binder: r(CAG) repeat RNA binding; actives 1.3% (n = 370,000); AID 651821; TO-PRO-1 dye displacement fluorescence; inhibition, % at 3 µM;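 active means inhibition above the plate cutoff, the mean of all test compounds on that plate plus 3 SD, cut at about 35% in these data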;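 further: 0% = DMSO alone and 100% = 100 µM mitoxantrone as full dye displacement; higher means more dye released from RNA so lower well fluorescence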
rCAG bind conf: r(CAG) RNA repeat binding, confirmation. shares compounds with rCAG RNA binder. TO-PRO-1 dye displacement fluorescence. inhibition, % at 3 µM. actives 70% (n = 4,300);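 active means inhibition above a per-plate cutoff, the mean inhibition of sample wells plus 3 SD, cut at about 35% in these data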;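 further: loss of TO-PRO-1 fluorescence as compound displaces dye from 1x1 AA loop RNA; 0% = DMSO only wells and 100% = 100 µM mitoxantrone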
dCAG dye counter: DNA CAG dye complex inhibition counter-screen. d(CAG) DNA oligo TO-PRO-1 dye displacement, fluorescence. shares compounds with rCAG RNA binder. actives 94% (n = 4,300). inhibition, % at 3 µM;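 active means inhibition above its plate's cutoff, the mean test-well inhibition plus 3 SD, cut at about 4.8% in these data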;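 further: 0% = DNA dye mix with DMSO and 100% = 100 µM mitoxantrone; hits displace the dye from DNA and so lower well fluorescence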
DNA CAG DR: disrupts DNA CAG TO-PRO-1 complex in dose response; shares compounds with rCAG RNA binder; DNA CAG/GTC duplex TO-PRO-1 dye displacement fluorescence; IC50, µM; actives 20% (n = 250); in the data active means IC50 below about 10 µM
An asterisk follows results filed as active; i = inactive; nt = no result given. Only some compounds are listed: those with a hit (about 3.2% of all), similar ones and a draw of the others.

SMILES	HTRA1 inhibitor	ABHD4 inh	PRMT1 inh	LEDGF integ inh	DAGLB inh	rCAG RNA binder	rCAG bind conf	dCAG dye counter	others
CCN(CC)CCOC(=O)C(c1ccccc1)c1ccccc1	1	-6	0	0	1	-3	nt	nt
Cc1ccc(S(=O)(=O)CCSc2cccc(C(=O)Nc3ccccc3C(=O)O)c2)cc1	-9	-56	77*	7	8	80*	83*	52*
CC(=O)C1=C(C)NC(SCC(=O)c2ccc(Cl)cc2)=C(C#N)C1CC(C)C (stereo unspecified)	-9	-8	4	0	-5	0	nt	nt
O=[N+]([O-])c1ccc(S(=O)(=O)Nc2nc(-c3ccccc3)cs2)cc1	-7	13	1	2	14	66*	41*	11*
O=C(CSC1=NCCS1)Nc1cccc2ccccc12	-10	-18	21	-1	-2	4	nt	nt
O=C(CSc1nc(O)cc(=O)[nH]1)Nc1ccc2c(c1)CCC2	-11	10	5	1	4	49*	12	6.0*
Cc1ccccc1S(=O)(=O)Nc1nc2ccccc2nc1N1CCc2ccccc2C1	-15	-11	1	0	5	35*	45*	15*
COC(=O)c1ccc(C2/C(=C(/O)c3ccc4c(c3)CC(C)O4)C(=O)C(=O)N2Cc2cccnc2)cc1 (stereo unspecified)	1	nt	nt	nt	0	nt	nt	nt
Cc1[nH]n(-c2ccccc2)c(=O)c1C=Nc1cnc2ccccc2c1	3	0	1	0	-3	4	nt	nt
C=CCN1C(=O)/C(=C/c2ccc(OCC(=O)O)cc2)S/C1=N/c1nccs1	-6	-14	-2	2	15	56*	57*	17*
CN1C2=N[C@@H](c3ccc(Br)cc3)CC(=O)N2/C(=C\c2ccccc2)[C@@H]1c1ccccc1	nt	-6	8	-5	nt	nt	nt	nt
N/C(Cc1ccc(Cl)cc1Cl)=N\OC(=O)c1ccccc1F	-9	2	4	-1	-18	-5	nt	nt
COc1cc(C2NC(=O)NC(C)=C2C(=O)OC2CCC(C)CC2)ccc1O (stereo unspecified)	13	3	6	4	2	-7	nt	nt
CCOC(=O)c1c(NC(=O)c2ccco2)sc2c1CCCCC2	-1	-1	-1	2	-14	2	nt	nt
CCOC(=O)c1c(-c2ccc(C)o2)csc1NC(=S)NC(=O)c1ccc(F)cc1	-7	-6	4	0	-4	4	nt	nt
COc1ccc(NC(=O)CN2C(=O)NC3(CCCCC3C)C2=O)cc1S(=O)(=O)N1CCOCC1 (stereo unspecified)	3	3	0	-1	-2	1	nt	nt
Cc1cccc(C)c1NC(=O)CCCN1CC(C)OC(C)C1 (stereo unspecified)	-4	1	2	-5	2	-1	nt	nt
Cc1csc(NC(=O)COCC(=O)O)c1-c1nc2ccccc2s1	nt	-2	-6	3	nt	55*	43*	9.7*
CCOC(=O)C(Cc1ccc(O)cc1)Nc1nc2ccccc2o1 (stereo unspecified)	2	-12	-2	4	-1	1	nt	nt
CCc1ccc(N=C2NC(=O)/C(=C/c3cc(OC)c(OC)c(OC)c3)S2)cc1	-48	-11	-2	-1	2	23	nt	nt
O=C(Cn1cc(COc2ccc(Cl)c(Cl)c2)nn1)NS(=O)(=O)c1ccccc1OC(F)(F)F	nt	-4	3	-2	nt	62*	48*	16*
Cc1c(N/N=C(\C#N)C(=O)c2ccc(Cl)cc2)c(=O)n(-c2ccccc2)n1C	1	8	-4	-6	11	37*	32	10*
CC1=C(c2ccccc2)CCC1=O	1	4	0	0	1	4	nt	nt
NC(=O)c1sc2nc(-c3cccs3)ccc2c1N	-17	5	13	-4	1	7	nt	nt
Cc1noc(C)c1CSCC(=O)Nc1nc2c(F)cc(F)cc2s1	-14	7	17	0	0	36*	29	18*
SMILES	HTRA1 inhibitor	ABHD4 inh	PRMT1 inh	LEDGF integ inh	DAGLB inh	rCAG RNA binder	rCAG bind conf	dCAG dye counter	others
COc1cc(C(=O)Nc2scc(-c3ccc(C)cc3)c2C(=O)O)cc(OC)c1OC	-3	-15	-1	6	9	50*	76*	39*
COc1ccc(NC(=O)CSc2nc(O)cc(=O)n2-c2ccccc2)cc1	-47	-11	-1	4	4	38*	14	7.5*
COc1cccc(C(=O)Nc2cccc(NC(=O)c3ccccc3Cl)c2)c1	-45	-23	2	0	1	-5	nt	nt
CC(=O)c1ccc(-c2cnc3c(NC=O)cc(-c4ccc(S(C)(=O)=O)cc4)cn23)cc1	nt	-6	-2	2	nt	12	nt	nt
COc1cc(/C=C2\SC(=S)N(CC(=O)O)C2=O)ccc1OS(=O)(=O)c1ccc(C)cc1	-35	15	4	-1	12	81*	86*	56*
COc1ccc(/C=C2\C(=O)ON=C2c2cccc([N+](=O)[O-])c2)cc1	nt	20	11	-3	nt	41*	20	6.0*
Cn1nc(C(C)(C)C)cc1NC(=O)C1(C)CCN1C(=O)Cc1ccc(-c2ccccc2)cc1 (stereo unspecified)	nt	5	0	-2	nt	1	nt	nt
COc1ccc(CN(C)S(=O)(=O)c2nnc(NC(=O)c3ccccc3Br)s2)cc1	-25	-27	-3	1	10	73*	52*	18*
CCOC(=O)C1=C(O)/C(=C/c2ccc(OCC(=O)O)c(OC)c2)SC1=Nc1ccc(OCC)cc1	-18	-23	1	2	7	38*	65*	21*
CSc1nnc(-c2ccccc2N=Cc2c(C)[nH]n(-c3ccc4ccccc4c3)c2=O)c(=O)[nH]1	-16	-1	0	1	14	68*	71*	32*	DNA CAG DR=9.2*
CN(C)C(CNC(=O)NC1CCCCC1)c1cccnc1 (stereo unspecified)	2	6	-2	-2	3	-3	nt	nt
O=C(N/N=C/c1ccc(O)c([N+](=O)[O-])c1)C1CC1(c1ccccc1)c1ccccc1 (stereo unspecified)	6	19	3	-1	14	50*	50*	19*
CC1(C)CC(=O)C(C2C3=C(CC(C)(C)CC3=O)OC3=C2C(=O)CC(C)(C)C3)=C(O)C1	5	5	-5	1	1	44*	2	1
